The text below walks through data of ChEMBL document CHEMBL4049430, “Indazole-6-phenylcyclopropylcarboxylic Acids as Selective GPR120 Agonists with in Vivo Efficacy” (J Med Chem, 2017).

Bounds are passed on as bounds.

In data set [1] the target is Free fatty acid receptor 1 (Mus musculus, UniProt Q76JU9). In words: Agonist activity at mouse GPR40 expressed in HEK293 cells assessed as increase in intracellular calcium level after 5 mins by FLUO-4-AM dye-based FLIPR assay. It is filed as functional, cell-based. In outline:
(§1)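 HEK293s cells stably expressing mouse GPR40 were seeded 24 h before assay and loaded for 1 h with calcium 3/Fluo-4 AM in HBSS, 20 mM HEPES, 0.01% BSA, 2.5 mM probenecid, pH 7.4. FLIPR Tetra took 10 baseline reads, then read for 5 min after addition. Runs were in duplicate, 9 points, 100 μM to 7 nM final, as % of maximal eladic acid control.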

In data set [2] the target is T1, Free fatty acid receptor 4 (Homo sapiens, UniProt Q5NUL3).
T1 sequence (Q5NUL3 whole entry): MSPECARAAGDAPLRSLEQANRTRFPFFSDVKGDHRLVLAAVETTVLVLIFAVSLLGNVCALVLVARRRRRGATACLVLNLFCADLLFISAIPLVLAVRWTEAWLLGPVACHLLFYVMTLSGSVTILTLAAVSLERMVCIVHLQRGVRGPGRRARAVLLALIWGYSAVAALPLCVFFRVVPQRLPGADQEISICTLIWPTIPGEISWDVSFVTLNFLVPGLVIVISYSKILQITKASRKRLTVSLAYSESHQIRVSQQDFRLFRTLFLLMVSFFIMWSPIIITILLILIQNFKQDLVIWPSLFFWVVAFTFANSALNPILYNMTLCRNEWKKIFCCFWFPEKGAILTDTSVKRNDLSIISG
In words: Agonist activity at human GPR120 expressed in CHO-FlpIn cells after 15 mins by DMR assay. It is filed as cell-based. In outline:
(§2)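 Cryopreserved CHO FlpIn cells stably expressing human or mouse GPR120 were seeded 48 h before assay, serum-starved for 24 h, then held 2 h in HBSS/20 mM HEPES/0.01% BSA (pH 7.4) with 0.5% DMSO. DMR was read over a 10 min baseline and for 15 min after addition. Runs were in duplicate, 10 points, 16 μM to 0.8 nM final, as % of maximal control agonist.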

In data set [3] the target is Free fatty acid receptor 1 (Mus musculus) (UniProt Q76JU9). In words: Agonist activity at mouse GPR40 expressed in HEK293 cells assessed as increase in intracellular calcium level after 5 mins by FLUO-4-AM dye-based FLIPR assay relative to control. It counts as functional, cell-based. The method, boiled down: as §1
Sequence of Free fatty acid receptor 1 (Mus musculus) (Q76JU9 whole entry): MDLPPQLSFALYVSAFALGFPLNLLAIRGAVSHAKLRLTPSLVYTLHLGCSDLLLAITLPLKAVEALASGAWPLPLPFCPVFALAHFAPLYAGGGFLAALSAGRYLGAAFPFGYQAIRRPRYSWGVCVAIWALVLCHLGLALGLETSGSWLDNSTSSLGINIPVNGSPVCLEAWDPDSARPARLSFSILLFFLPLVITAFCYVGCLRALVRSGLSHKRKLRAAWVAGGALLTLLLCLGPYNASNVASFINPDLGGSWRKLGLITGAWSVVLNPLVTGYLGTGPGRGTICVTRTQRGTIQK
Data set [4] deals with T2, Free fatty acid receptor 4 (Homo sapiens) (UniProt Q5NUL3).
T2 sequence (whole entry): T1 sequence (Q5NUL3 whole entry)
In words: Agonist activity at human GPR120 expressed in CHO-FlpIn cells after 15 mins by DMR assay relative to control. It is filed as cell-based. In outline:
as §2

Data set [5] is described as follows: Octanol-buffer partition coefficient, log D of the compound at pH 7.4 after 30 mins by LC-UV based shake-flask method.
In data set [6] the target is T3, Free fatty acid receptor 4 (Mus musculus) (UniProt Q7TMA4).
T3 sequence (whole entry): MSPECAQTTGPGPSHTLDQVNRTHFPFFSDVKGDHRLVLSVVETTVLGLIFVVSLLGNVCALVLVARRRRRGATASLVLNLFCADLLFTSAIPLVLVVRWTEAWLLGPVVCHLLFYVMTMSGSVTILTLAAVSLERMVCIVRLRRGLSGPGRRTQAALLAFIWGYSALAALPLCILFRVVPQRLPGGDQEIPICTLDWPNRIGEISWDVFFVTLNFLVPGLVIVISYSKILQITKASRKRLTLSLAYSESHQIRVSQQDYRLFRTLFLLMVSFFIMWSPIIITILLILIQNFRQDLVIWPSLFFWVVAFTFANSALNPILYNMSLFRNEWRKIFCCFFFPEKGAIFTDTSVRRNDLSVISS
In words: Agonist activity at mouse GPR120 expressed in CHO-FlpIn cells after 15 mins by DMR assay relative to control. It is filed as cell-based. In outline: as §2

The target of data set [7] is T4, Free fatty acid receptor 4 (Mus musculus, UniProt Q7TMA4).
T4 sequence (Q7TMA4 whole entry): T3 sequence (whole entry)
Put plainly: Agonist activity at mouse GPR120 expressed in CHO-FlpIn cells after 15 mins by DMR assay. It counts as cell-based. The method, boiled down: as §2

Sequence of Free fatty acid receptor 1 (Q76JU9 whole entry): as the sequence (Q76JU9 whole entry) above

On to `Cc1nn(-c2ccccn2)c2cc(-c3ccc([C@H]4C[C@H]4C(=O)O)cc3)ccc12` (racemic), for which the EC50 in data set [1] was 19000 nM; in data set [2], over 17000 nM. Moreover, the Efficacy in data set [3] is 81%; in data set [4] it was 9%.
As to `Cc1nn(-c2ccccn2)c2cc(-c3ccc(CCC(=O)O)cc3)ncc12`, the values for the EC50 in data set [1] and in data set [2] were 9200 nM and 2600 nM, respectively. This compound registered a logD at 0.5 h in data set [5] of 1.6. Moreover, the Efficacy worked out at 86% in data set [3] and 78% in data set [4].
Consider `Cc1nn(-c2ccccn2)c2cc(-c3ccc(CC(C)(C)C(=O)O)cc3)ccc12`, for which the figures for the EC50 in data set [1] and in data set [2] were over 100000 nM and 4100 nM, respectively. Besides, the Efficacy was found to be 18% in data set [3] and 79% in data set [4].
As to `Cc1nn(-c2ccccn2)c2cc(-c3ccc([C@H]4C[C@@H]4C(=O)O)cc3)ccc12` [listing 1 of 2 here], the EC50 is over 100000 nM in data set [1] and 690 nM in data set [2].
Take `COc1cc(CCC(=O)O)ccc1-c1ccc2c(C)nn(-c3ccccn3)c2c1`: the EC50 in data set [1] was found to be 8200 nM; in data set [2] it was 720 nM. For the same compound, in data set [5], the logD at 0.5 h was determined as 2.4. Moreover, the Efficacy turned out to be 62% in data set [3] and 82% in data set [4].
In the case of `C[C@H](Cc1ccc(-c2ccc3cnn(-c4ccccn4)c3c2)cc1)C(=O)O`, the concentration giving a half-maximal response (EC50) in data set [1] is over 100000 nM; in data set [2] it was 4300 nM. The Efficacy in data set [3] came out at 18%; in data set [4], 88%.
Regarding `Cc1nn(-c2ccccn2)c2cc(-c3ccc([C@H]4C[C@@H]4C(=O)O)cc3)ccc12` (racemic) [listing 1 of 2 here], the Efficacy in data set [3] was 6%; in data set [4], 87%.
Regarding `Cc1cc(-c2ccc(CCC(=O)O)cc2)cc2c1cnn2-c1ccccn1`, the EC50 in data set [1] was found to be 2600 nM; in data set [2] it was 4600 nM. The compound further returned a logD at 0.5 h in data set [5] of 2.6. Further, the Efficacy in data set [3] came out at 82%; in data set [4], 70%.
Take `Cc1nn(-c2ccccn2)c2cc(-c3ccc([C@H]4C[C@@H]4C(=O)O)cc3)ccc12` (racemic) [listing 2 of 2 here]: the EC50 in data set [1] is over 100000 nM; in data set [2] it was 850 nM.
As to `COc1nn(-c2ccccn2)c2cc(-c3ccc(CCC(=O)O)cc3)ccc12`, the figures for the EC50 in data set [1] and in data set [2] were 2600 nM and 250 nM, respectively. The compound further showed a logD at 0.5 h in data set [5] of 3.3. Moreover, the Efficacy in data set [3] was 96%; in data set [4], 122%.
In the same order, the values of `O=C(O)CCc1ccc(-c2ccc3cnn(-c4ccccn4)c3c2)cc1` are 4500 nM, 990 nM, 2.4, 106% and 114%.
Take `Cc1nn(-c2ccccn2)c2cc(-c3ccc(CCC(=O)O)cc3C#N)ccc12`: the values for the concentration giving a half-maximal response (EC50) in data set [1] and in data set [2] were 6100 nM and 2400 nM, respectively. This compound registered a logD at 0.5 h in data set [5] of 2.2. Moreover, the Efficacy in data set [3] was 47%; in data set [4], 80%.
In the case of `Cc1nn(-c2ccccn2)c2cc(-c3ccc(CCC(=O)O)cc3)ccc12`, the half-maximal effective concentration (EC50) in data set [1] stood at 1400 nM; in data set [2], 640 nM. For the same compound, the Efficacy in data set [3] was found to be 95%; in data set [4] it was 107%.
In the case of `Cc1nn(-c2ccccn2)c2cc(-c3ccc([C@H]4C[C@@H]4C(=O)O)cc3)ccc12` [listing 2 of 2 here], the results for the Efficacy in data set [3] and in data set [4] were 10% and 95%, respectively.
On to `Cc1nn(-c2ccccn2)c2cc(-c3ccc(CCC(=O)O)cc3F)ccc12`, for which the EC50 in data set [1] is 1500 nM; in data set [2], 600 nM. In data set [5], the logD at 0.5 h amounted to 2.9. For the same compound, the results for the Efficacy in data set [3] and in data set [4] were 105% and 113%, respectively.
As to `Cc1nn(-c2ccccn2)c2cc(-c3ccc(C(C)CC(=O)O)cc3)ncc12` (stereo unspecified), the EC50 in data set [1] is 61000 nM; in data set [2], 12000 nM. Also, the Efficacy came out at 50% in data set [3] and 28% in data set [4].
In the case of `Cc1ccc(-n2nc(C)c3cnc(-c4ccc([C@H]5C[C@@H]5C(=O)O)cc4)cc32)cc1`, the EC50 is over 100000 nM in data set [1], 900 nM in data set [2] and 640 nM in data set [7]. Moreover, the Efficacy in data set [6] is 99%; in data set [3], 12%; in data set [4], 76%. Further, the logD at 0.5 h in data set [5] is 2.6.
Take `N#Cc1cc(-c2ccc(CCC(=O)O)cc2)cc2c1cnn2-c1ccccn1`: the EC50 in data set [1] was 19000 nM; in data set [2], 2000 nM. This compound also showed a logD at 0.5 h in data set [5] of 2.2. Also, the Efficacy is 113% in data set [3] and 78% in data set [4].
As to `Cc1ccc(-n2nc(C)c3c(F)cc(-c4ccc([C@H]5C[C@@H]5C(=O)O)cc4)cc32)cc1`, the EC50 in data set [1] is over 100000 nM; in data set [2], 520 nM; in data set [7], 540 nM. The Efficacy was found to be 112% in data set [6], 14% in data set [3] and 88% in data set [4]. Moreover, in data set [5], the logD at 0.5 h was 4.2.
Take `Cc1nn(-c2ccccn2)c2cc(-c3ccc([C@@H]4C[C@H]4C(=O)O)cc3)ccc12`: the EC50 was over 100000 nM in data set [1] and over 17000 nM in data set [2]. The Efficacy was found to be 2% in data set [3] and 26% in data set [4].
In the same order, the values of `Cc1nn(-c2ccccn2)c2cc(-c3cccc(CCC(=O)O)c3)ccc12` are over 100000 nM, over 17000 nM, 0% and 28%.
In turn, `Cc1nn(-c2ccccn2)c2cc(-c3ccc(CC(=O)O)cc3)ccc12` came in with an EC50 in data set [2] of over 17000 nM. In data set [4], this compound gave an Efficacy of 8%.
Turning to `O=C(O)CCc1ccc(-c2cc(F)c3cnn(-c4ccccn4)c3c2)cc1`, the EC50 was 2600 nM in data set [1] and 470 nM in data set [2]. In data set [5], this compound returned a log distribution coefficient (logD) at 0.5 h of 2.8. Besides, the Efficacy came to 126% in data set [3] and 100% in data set [4].
`Cc1nn(-c2ccccn2)c2cc(-c3cccc(CC(=O)O)c3)ccc12` gave an EC50 in data set [2] of over 17000 nM. Besides, the Efficacy in data set [4] amounted to 3%.
`O=C(O)CCc1ccc(-c2ccc3c(OCc4ccccc4)nn(-c4ccccn4)c3c2)cc1`: the results for the EC50 in data set [1] and in data set [2] were 1300 nM and over 17000 nM, respectively. In addition, the Efficacy in data set [3] was determined as 81%; in data set [4], 2%.
In the same order, the values of `C[C@@H](Cc1ccc(-c2ccc3cnn(-c4ccccn4)c3c2)cc1)C(=O)O` are 3800 nM, 4000 nM, 31% and 100%.
In the same order, the values of `Cc1nn(-c2ccccn2)c2cc(-c3ccc(CCCC(=O)O)cc3)ccc12` are 2100 nM, 260 nM, 117% and 128%.
As for `N#Cc1nn(-c2ccccn2)c2cc(-c3ccc(CCC(=O)O)cc3)ccc12`, the EC50 amounted to 2000 nM in data set [1] and 4800 nM in data set [2]. The logD at 0.5 h in data set [5] was 3. In addition, the Efficacy in data set [3] turned out to be 124%; in data set [4], 87%.
With `Cc1nn(-c2ccccn2)c2cc(-c3ccc(CCC(=O)O)cc3Cl)ccc12`, the EC50 in data set [1] was 1200 nM; in data set [2] it was 710 nM. The logD at 0.5 h in data set [5] is 3.3. Moreover, the Efficacy worked out at 102% in data set [3] and 113% in data set [4].
In the same order, the values of `CCc1nn(-c2ccccn2)c2cc(-c3ccc(CCC(=O)O)cc3)ccc12` are 1100 nM, 760 nM, 3.3, 93% and 75%.

By EC50 is commonly meant the concentration giving half of the maximal effect. In general, logD refers to the decadic logarithm of the distribution of all forms, ionised or not, between an organic phase and buffer at a given pH. The low end stands for lower lipophilicity, the high end for higher lipophilicity.
